Assay outcomes as filed in PubChem.
PostGolgi yeast – growth inhibition of a yeast mutant, post-Golgi transport screen; post-Golgi transport phenotypic cell assay; inhibition, % at 10 µM; hit rate 0.9% among 98,000;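 also: yeast cells grown in 1536-well plates; yeast grown about 18 h at 30C before absorbance read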
EphB4 ephrin blk – antagonists of human EphB4-ephrin-B2 interaction | P54760 | EphB4 LBD / TNYL-RAW-Alexa532 peptide, fluorescence polarization | inhibition, % at 7 µM | hit rate 0.15% among 97,000;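 active = inhibition above the screen-wide mean inhibition plus 3 SD, cut at about 15% in these data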;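 also: 0% = DMSO wells and 100% = excess unlabeled TNYL-RAW peptide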
PostGolgi ctrl – yeast control strain growth, post-Golgi counter-screen; efflux-deficient yeast background strain, growth absorbance A615, 16 h; inhibition, % at 10 µM; hit rate 5% among 98,000; AID 738
E coli WT exp – E. coli BW25113 growth inhibition, expanded screen. OD600 absorbance. growth inhibition, % at 100 µM. hit rate 0.15% among 98,000. AID 710;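 active = growth inhibition above about 50% at one test dose, limit read from the data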;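 also: growth measured after 20 h incubation at 37 °C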
tolC growth inh – growth inhibitors of E. coli BW25113 tolC mutant. OD615. growth inhibition, % at 10 µM (by protocol). hit rate 2.2% among 65,000;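 active = growth inhibition at or above a cutoff equal to the mean over every tested compound plus 3 SD, cut at about 60% in these data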;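 also: growth measured after 20 h incubation at 37 °C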
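Test system: E. coli BW25113 ΔtolC::kan bacteria; incubation: 37 °C, 20 h exposure; medium: LB broth supplemented with 50 µg/mL kanamycin; read-out basis: percent growth inhibition; signal: A615 absorbance measurement; compound: 10 µM final, single dose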
Active calls of the source: *; . = no result given. Most compounds without a hit are left out; they make up all but 6% or so of the library. Rule as the data show it, unless noted: active = inhibition above about 30%; inactive = the rest.

SMILES	PostGolgi yeast	EphB4 ephrin blk	PostGolgi ctrl	E coli WT exp	tolC growth inh
COc1ccc(NC(=O)N(C2CCCCC2)C(C)c2ccco2)c(OC)c1 (centres undefined)	-8.3	-0.4	18.3	-17.0	68.6*
O=C(O)Cn1c(-c2ccccc2)nc2ccccc21	-0.3	3.3	2.7	0.0	-25.1
O=C(OCn1ncc(Cl)c(Cl)c1=O)c1ccc(C(F)(F)F)cc1	108.9*	4.0	67.7*	8.0	.
O=C(CSc1ccc(Cl)cc1)N1CCN(c2c(Cl)cccc2[N+](=O)[O-])CC1	41.1*	-4.0	29.3	-14.0	.
Cc1ccccc1Cn1c(C(=O)OC(C)C)cc2c1ccn2C	-14.7	2.9	15.3	6.0	.
COc1ccccc1-c1noc(-c2ccccc2C(=O)Nc2ccccc2)n1	7.1	-6.8	27.3	-22.0	-22.9
Cc1ccc(C)c(S(=O)(=O)N2CCN(CC(=O)N3CCc4ccccc4C3)CC2)c1	-6.3	-3.4	1.3	7.0	.
CC1=C(C(=O)OC(C)C)C(c2c[nH]c3ccccc23)n2ncnc2N1 (centres undefined)	1.7	-1.9	3.3	-4.0	99.4*
N#Cc1c(NCCCO)nc(-c2ccccc2)c2c1CCCC2	9.0	-0.6	47.0*	6.0	5.3
O=C(Nc1ccc(Br)cc1)c1cccnc1N1CCCCC1	-2.6	-1.1	32.2*	-5.0	.
Cc1ccc(NC(=O)C2(c3ccccc3)CC2(Cl)Cl)cc1C (centres undefined)	2.2	1.9	19.7	-1.0	.
O=C(Oc1c(Cl)cc(Cl)c2ccccc12)N1CCCC1	2.5	4.8	32.3*	28.0	.
CCOc1ccc2nc(NC(=O)C(CC)Sc3nc(C)cc(=O)[nH]3)sc2c1 (centres undefined)	5.8	6.3	14.3	-2.0	66.8*
CCOC(=S)N/C(=N\S(=O)(=O)c1ccc(C)cc1)c1ccccc1	-1.7	9.2	9.7	-2.0	.
Cc1cccc(NC(=O)C2NC(=O)CC2c2ccccc2)c1C (centres undefined)	-7.8	-7.5	10.6	0.0	.
O=C(Nc1sc2c(c1C(=O)NCC1CCCO1)CCCC2)c1cccs1 (centres undefined)	86.5*	-2.8	68.3*	-9.0	12.1
CCc1nc2oc3ccccc3c(=O)c2c(=O)n1-c1ccccc1	-5.5	-1.4	30.3*	-1.0	-22.1
Cn1c(=O)c2c(nc(N3CCN(c4ccccn4)CC3)n2Cc2ccccc2Cl)n(C)c1=O	-1.1	-3.1	33.0*	-8.0	.
CCn1cc(C(=O)NCc2cccnc2)c(=O)c2cc(F)c(N3CCN(C(=O)c4ccco4)CC3)cc21	5.9	-4.5	-0.3	97.0*	.
CC(=O)Nc1ccc(SC(C)C(=O)NC(N)=O)cc1 (centres undefined)	1.0	-1.2	13.3	-5.0	.
Cc1cc(NC2CCCCC2)nc(-c2ccccc2O)n1	4.6	0.6	17.6	-5.0	.
CCC(C)C(NC(=O)C1CCC(C)CC1)C(=O)NCc1ccccn1 (centres undefined)	4.5	3.4	5.0	8.0	.
CC1(C)Cc2c(C#N)c(N3CCN(C(=O)c4ccco4)CC3)nc(-c3ccco3)c2CS1	5.5	-1.5	20.5	-19.0	14.7
CCOCCCNC(=O)c1cc2sc(Cl)cc2n1CC	38.7*	.	7.4	1.0	17.0
CCC(SC1=N/C(=C/c2ccccc2OC)C(=O)N1c1ccccc1)C(=O)Nc1cc(C)on1 (centres undefined)	2.3	-7.3	5.5	-12.0	.
SMILES	PostGolgi yeast	EphB4 ephrin blk	PostGolgi ctrl	E coli WT exp	tolC growth inh
O=c1c2ccccc2n(Cc2cccc(F)c2)c(=O)n1C1CCCC1	10.3	-1.9	39.8*	-13.0	76.6*
Cc1cc(C(=O)COc2ccc(-c3nnco3)cc2)c(C)n1Cc1ccccc1	3.8	-10.7	21.0	-3.0	40.2
Cc1cccc(NC(=O)C2(c3ccccc3)CC2(Cl)Cl)c1 (centres undefined)	13.0	2.9	35.1*	2.0	.
CC(C)c1nc(SCc2c(F)cccc2Cl)c2c(=O)n(C)c(=O)n(C)c2n1	1.3	-7.7	11.8	-12.0	16.6
C=C(C)COc1ccc(-c2nc(N)ncc2-c2ccc(OC)cc2)c(O)c1	4.7	14.1	72.0*	-29.0	85.6*
Cc1c(O)cc2n(c1=O)-c1ccccc1C2(C)C	.	16.3*	.	.	.
Cc1ccc(S(=O)(=O)Nc2ccc3c4c(cccc24)CC3)c(C)c1	.	2.8	.	.	.
O=C1CC(=O)N(CCc2ccc(F)cc2)C(=O)N1	-4.8	1.8	4.3	-7.0	.
CN(c1ncc(C(F)(F)F)cc1Cl)n1cc(C(N)=O)c2ccccc2c1=O	-4.5	-1.8	-5.0	16.0	.
CCOC(=O)c1[nH]c(COC(=O)C2CC(=O)N(Cc3ccccc3)C2)c(C(=O)OCC)c1C (centres undefined)	-1.6	9.6	8.1	-1.0	-0.5
